Source: PMC6980386 (Traffic (Copenhagen, Denmark), 2019)

What was measured:
Experiment in all cases: CADA inhibition of huCD4_1–32-YFP secretion
Type in all cases: cell-based
huCD4_1–32-YFP L16A = huCD4_1–32-YFP L16A (Homo sapiens, UniProt P01730, L16A)
Method in brief: (§1)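 HEK293T cells were grown in DMEM with 10% FBS and 10 mM HEPES, seeded and left to adhere overnight, then transiently transfected with plasmid by Lipofectamine. Test compound was added 6 h after transfection as a 1:5 serial dilution (50 to 0.016 μM) for 48 h. Secreted YFP in the supernatant was captured on GFP-Trap magnetic beads for 1 h, washed with PBS and measured by flow cytometry. IC50 is the concentration that halves the signal relative to the untreated control, taken from a four-parameter fit of at least three replicate experiments. FC is the mutant mean IC50 divided by the WT mean IC50.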

huCD4_1–32-YFP R8A = huCD4_1–32-YFP R8A (Homo sapiens, UniProt P01730, R8A); details: read-out: Secreted YFP IC50 (μM) Mean, HEK293T, CADA 48h
Method in brief: as §1

huCD4_1–32-YFP V5A = huCD4_1–32-YFP V5A (Homo sapiens, UniProt P01730, V5A)
Method in brief: as §1

huCD4_1–32-YFP A17V = huCD4_1–32-YFP A17V (Homo sapiens, UniProt P01730, A17V)
Method in brief: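 HEK293T cells were lipofected with human CD4 residues 1–32 fused to the N-terminus of YFP (secreted, no membrane anchor). Test compound was added 6 h post-transfection as 1:5 serial dilutions (50–0.016 μM) for 48 h. Supernatant was captured on GFP-Trap magnetic beads for 1 h, washed in PBS, and YFP was read by flow cytometry. IC50 is 50% of the untreated control, from four-parameter fits of ≥3 replicate experiments. FC is mutant/WT mean IC50.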

huCD4_1–32-YFP L10A = huCD4_1–32-YFP L10A (Homo sapiens, UniProt P01730, L10A)
Method in brief: as §1

[1] = + less, − more sensitive to CADA
[2] = read-out: Secreted YFP IC50 (μM) Mean, HEK293T, CADA 48h

For C=C1CN(S(=O)(=O)c2ccc(C)cc2)CCCN(Cc2ccccc2)CCCN(S(=O)(=O)c2ccc(C)cc2)C1 [CADA, Cyclotriazadisulfonamide], the “Secreted YFP FC (fold change of mean IC50 relative to WT)” value (huCD4_1–32-YFP L16A; [1]) was −3.2, the IC50 (huCD4_1–32-YFP L16A; [2]) was 0.4 µM and the IC50 (huCD4_1–32-YFP R8A) was over 50 µM. The “Secreted YFP FC (fold change of mean IC50 relative to WT)” value (huCD4_1–32-YFP V5A; [1]) was −3.8, the IC50 (huCD4_1–32-YFP V5A; [2]) was 0.33 µM and the “Secreted YFP FC (fold change of mean IC50 relative to WT)” value (huCD4_1–32-YFP A17V; [1]) was “>+39”. The IC50 (huCD4_1–32-YFP A17V; [2]) was over 50 µM, the “Secreted YFP FC (fold change of mean IC50 relative to WT)” value (huCD4_1–32-YFP L10A; [1]) was −2.1 and the IC50 (huCD4_1–32-YFP L10A; [2]) was 0.6 µM.
